Seven molecules from article PMC12102734 (Protein Science : A Publication of the Protein Society, 2025) can be followed below.

mca = not defined here

The target in assay [1] is T1, Sm20S β1 subunit (Schistosoma mansoni, UniProt G4V926).
T1 sequence (G4V926 1-225): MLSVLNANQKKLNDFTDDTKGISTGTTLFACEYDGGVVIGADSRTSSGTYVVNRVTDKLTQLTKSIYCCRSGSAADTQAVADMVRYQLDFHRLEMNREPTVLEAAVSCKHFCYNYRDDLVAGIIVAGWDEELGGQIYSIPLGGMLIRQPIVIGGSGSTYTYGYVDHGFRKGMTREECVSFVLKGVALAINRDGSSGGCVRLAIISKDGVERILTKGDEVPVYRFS
The assay is described as follows: Concentration-response assay, purified Sm20S, Z-LLE-amc substrate. It counts as biochemical. Put shortly: (§1)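 Sm20S purified from adult worm homogenate by 30%/60% ammonium sulfate precipitation, gel filtration and DEAE anion exchange. Test compound was 3-fold serially diluted in DMSO, then diluted 250-fold into 20 mM Tris-HCl pH 7.5, 0.02% SDS with 20 nM enzyme. After 15 min preincubation, an equal volume of 20 μM substrate was added: Z-LLE-amc (β1), Boc-LRR-amc (β2) or Suc-LLVY-amc (β5). Read at RT for 2 h every 2 min. Max velocity over eight reads, normalized to 0.1% DMSO control, four-parameter logistic fit.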

The target of assay [2] is T2, Sm20S β2 subunit (Schistosoma mansoni, UniProt G4VSW3).
T2 sequence (G4VSW3 39-281): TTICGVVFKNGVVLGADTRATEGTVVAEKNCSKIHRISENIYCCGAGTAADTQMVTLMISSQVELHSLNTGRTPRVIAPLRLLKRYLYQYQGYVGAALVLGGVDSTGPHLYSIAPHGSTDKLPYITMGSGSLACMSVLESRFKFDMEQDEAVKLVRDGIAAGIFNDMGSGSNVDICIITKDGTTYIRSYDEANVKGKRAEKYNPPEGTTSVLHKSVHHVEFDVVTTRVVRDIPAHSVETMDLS
The assay is described as follows: Concentration-response assay, purified Sm20S, Boc-LRR-amc substrate. It counts as biochemical. As to conditions: for inhibition at 0.5 µM: 2 h, read-out: reduction of β2 activity (Boc-LRR-amc). In outline:
as §1

The target of assay [3] is T3, Sm20S β5 subunit (Schistosoma mansoni, UniProt A0A5K4F079).
T3 sequence (A0A5K4F079 63-264): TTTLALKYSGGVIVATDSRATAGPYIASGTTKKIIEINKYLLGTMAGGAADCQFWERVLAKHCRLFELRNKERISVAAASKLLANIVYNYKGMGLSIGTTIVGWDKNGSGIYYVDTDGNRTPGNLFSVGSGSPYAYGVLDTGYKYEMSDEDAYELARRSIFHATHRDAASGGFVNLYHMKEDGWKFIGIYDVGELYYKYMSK
The assay is described as follows: Concentration-response assay, purified Sm20S, Suc-LLVY-amc substrate. To be noted: 500 nM inhibitor. It counts as biochemical. In outline: as §1

Assay [4] has as its system 20S proteasome β1 subunit (single-step enriched extracts). The assay is described as follows: Proteasome inhibition in three Schistosoma species, β1 substrate mca-VDQMDGW-K. It counts as biochemical, S. mansoni, S. haematobium, S. japonicum. In outline: (§2)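 Extracts of S. mansoni, S. haematobium and S. japonicum adults were enriched by 30%/60% ammonium sulfate precipitation. Extracts (S. haematobium 0.625 μg/μL; others 1.25 μg/μL) were preincubated 1 h with 500 nM test compound (one also at 250 nM) or 0.125% DMSO. An equal volume of substrate was then added: 20 μM β1 or β2 mca/K(dnp) substrate, or 40 μM β5 Ac-FNKL-amc. Read at 24°C, triplicate wells.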

Assay [5] concerns the target T1, Sm20S β1 subunit. The assay is described as follows: Inhibition of purified Sm20S, caspase-3 substrate mca-VDQMDGW-K. To be noted: 100 nM inhibitor, 10 μM substrate. It counts as biochemical.
Assay [6] has as its target T2, Sm20S β2 subunit. As to the kind of experiment: Inhibition of single-step enriched Sm20S, mca-FnKRR-K. It counts as biochemical. Put shortly:
(§3)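 Single-step enriched Sm20S: S. mansoni extract precipitated with ammonium sulfate (30% then 60% saturation, 60 min each on ice), resuspended in 100 mM Tris-HCl pH 7.5, 100 μM E-64, and concentrated on a 100 kDa filter. Assay buffer contained pepstatin, E-64 and AEBSF. Extract was incubated with test compound 1 h at RT, and cleavage of internally quenched mca/K(dnp) substrates was read at 24°C (ex/em 320/400 nm). Technical triplicates, curve fitting.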

Assay [7] deals with 20S proteasome β5 subunit (single-step enriched extracts). As to the kind of experiment: Proteasome inhibition in three Schistosoma species, β5 substrate Ac-FNKL-amc. Format: biochemical, S. mansoni, S. haematobium, S. japonicum. To be noted: for inhibition of β5 activity, three Schistosoma species: extracts pre-incubated 1 h with 500 nM inhibitor; for reduction of β5 activity, across three Schistosoma species: 250 nM inhibitor. In outline: as §2

Assay [8] deals with T1, Sm20S β1 subunit. As to the kind of experiment: Inhibition of single-step enriched Sm20S, mca-VDQMDGW-K. Format: biochemical. Put shortly:
as §3

Assay [9] concerns 20S proteasome β2 subunit (single-step enriched extracts). As to the kind of experiment: Proteasome inhibition in three Schistosoma species, β2 substrate mca-FnKRR-K. Format: biochemical, S. mansoni, S. haematobium, S. japonicum. To be noted: extracts pre-incubated 1 h with 500 nM inhibitor. Put shortly:
as §2

In assay [10] the test system is Sm20S. Format: biochemical, Schistosoma mansoni. As to conditions: purified Sm20S. Put shortly:
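Purified Sm20S at 10 nM was given 2-fold serial dilutions of each substrate and fluorescence was read at 24°C. Ex/em was 360/460 nm for amc and 320/400 nm for mca substrates. Ranges were 2–500 μM for the β1 pair and 6.25–500 μM for the β2 pair. Relative activity was normalized to the rate at 500 μM (β1 pair), 500 μM Boc-LRR-amc vs 31.25 μM mca-FnKRR-K(dnp) (β2), and 100 μM (β5 pair). Technical triplicates.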

Regarding `CC(C)C[C@H](NC(=O)[C@H](Cc1ccccc1)NC(=O)c1cnccn1)B(O)O` [BTZ, bortezomib], in assay [1] (500 nM inhibitor, purified Sm20S), the “reduction of β1 activity (Z-LLE-amc)” value is “strongly inhibited”. The “inhibition of β2 activity with old substrate Boc-LRR-amc” value in [2] (10 μM inhibitor) was “completely inhibited”. For the same molecule, in [2], the inhibition at 0.5 µM was approximately 35%. The “inhibition of β5 activity (Suc-LLVY-amc)” value in [3] was “strongly inhibited”. Also, the “inhibition of β1 activity, three Schistosoma species” value in assay [4] (extracts pre-incubated 1 h with 500 nM inhibitor) is “preferentially inhibited”. In [5], the “inhibition of mca-VDQMD*GW-K(dnp) hydrolysis by Sm20S” value was “inhibited”. Besides, the “inhibition of β2 activity with new substrate mca-FnKRR-K(dnp)” value in assay [6] (10 μM inhibitor) is given as “did not inhibit”. Also, the “reduction of β2 activity” value in assay [6] (up to 5 μM inhibitor) is reported as “No reduction”. In addition, in assay [7], the “inhibition of β5 activity, three Schistosoma species” value is listed as “preferentially inhibited”.

In the case of `CC(C)C[C@H](NC(=O)[C@H](CCc1ccccc1)NC(=O)CN1CCOCC1)C(=O)N[C@@H](Cc1ccccc1)C(=O)N[C@@H](CC(C)C)C(=O)[C@@]1(C)CO1` [CFZ, carfilzomib], the “inhibition of β1 activity with old substrate Z-LLE-amc” value in assay [1] (10 μM inhibitor) is on record as “fully inhibited”. Besides, the inhibition at 0.5 µM in [1] (2 h, read-out: reduction of β1 activity (Z-LLE-amc)) was approximately 40%; in [2], approximately 40%. In addition, the “inhibition of β1 activity with new substrate mca-VDQMDGW-K(dnp)” value in [8] (10 μM inhibitor, single-step enriched Sm20S) is “only partially inhibitory”. The inhibition at 5 µM in assay [8] (read-out: inhibition of β1 subunit) is 15%. Further, the “inhibition of β5 activity (Suc-LLVY-amc)” value in assay [3] is listed as “strongly inhibited”. In addition, the “inhibition of β5 activity, three Schistosoma species” value in [7] is “inhibited β5 and β2 more than β1”. Besides, in assay [9], the “inhibition of β2 activity, three Schistosoma species” value was “inhibited β5 and β2 more than β1”.

Consider `CCCCCC(=O)N[C@@H](Cc1c[nH]c2ccccc12)C(=O)N[C@@H](Cc1c[nH]c2ccccc12)C(=O)N[C@@H](Cc1ccccc1)C(=O)[C@@]1(C)CO1` [CP‐17], for which the “reduction in β1 activity, across three Schistosoma species” value in assay [4] (250 nM inhibitor) is listed as “little inhibition”. Moreover, in assay [7], the “reduction of β5 activity, across three Schistosoma species” value is reported as more than 90%.

As for `C[C@@]12OC(=O)[C@]1([C@@H](O)[C@@H]1C=CCCC1)NC(=O)[C@@H]2CCCl` [MZB, marizomib], the “reduction of β5 activity, across three Schistosoma species” value in assay [7] is “complete inactivation”.

For Ac‐FNKL‐amc, in assay [10] (both substrates at 25 μM, β5), the “cleavage rate relative to Suc-LLVY-amc” value is ~ 4 fold. Moreover, in assay [10] (β5 substrate), the “substrate concentration at which cleavage is maximal” value was 25 µM.

Boc‐LRR‐amc: the “cleavage by Sm20S over substrate concentration range” value in [10] (6.25-500 μM substrate, β2) was “steadily increased across the entire concentration range”.

As for “mca‐VDQMDGW‐K(dnp)‐NH2 (mca-VDQMDGW-{K(dnp)-NH2}; reading uncertain; also: printed as mca‐VDQMDGW‐K(dnp)‐NH2)”, the “cleavage efficiency relative to LLE-amc” value in assay [10] (between 16 and 250 μM substrate, β1) is ~ 2 fold.
